Experimental data from ChEMBL document CHEMBL1154062, “Novel and potent small-molecule urotensin II receptor agonists” (Bioorg Med Chem, 2009).
Active and inactive are the calls of the source. The calls are words filed in the database; no cut-off is given here.

Columns and labels:
Format in all cases: functional, cell-based
Urotensin-2 receptor = target: T1, Urotensin-2 receptor (Homo sapiens, UniProt Q9UKP6); test: (§1) Agonist activity against human urotensin 2 receptor expressed in […] cells assessed as beta-galactosidase activity after 5 days by R-SAT assay
T1 sequence (Q9UKP6 whole entry): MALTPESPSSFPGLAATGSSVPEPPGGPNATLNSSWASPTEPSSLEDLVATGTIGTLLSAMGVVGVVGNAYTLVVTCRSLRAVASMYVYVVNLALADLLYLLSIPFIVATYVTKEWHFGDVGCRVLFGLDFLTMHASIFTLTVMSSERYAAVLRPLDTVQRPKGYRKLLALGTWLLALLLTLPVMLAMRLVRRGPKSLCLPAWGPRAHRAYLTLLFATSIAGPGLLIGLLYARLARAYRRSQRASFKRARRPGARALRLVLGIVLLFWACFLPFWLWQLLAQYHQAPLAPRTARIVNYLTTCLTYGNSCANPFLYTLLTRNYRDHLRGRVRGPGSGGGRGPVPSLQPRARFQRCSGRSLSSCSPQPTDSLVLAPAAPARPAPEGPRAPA
How it was run: (§2)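 NIH-3T3 cells grown to 80% confluence in DMEM with 10% bovine calf serum, transiently transfected in roller bottles for 18 h with human UT receptor plus β-galactosidase marker, then frozen. Thawed cells were plated in DMEM with 0.4% calf serum and 30% UltraCulture onto compound. They were incubated 5 days in 5% CO2, with reporter read at 420 nm. Eight doses in triplicate; EC50 from 2–5 determinations; efficacy normalized to UII = 100%.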

[1] = target: T2, Urotensin-2 receptor (Homo sapiens) (UniProt Q9UKP6); test: Agonist activity against human urotensin 2 receptor expressed in […] cells assessed as beta-galactosidase activity after 5 days by R-SAT assay relative to urotensin 2; how it was run: as §2
T2 sequence (whole entry): T1 sequence (Q9UKP6 whole entry)

[2] = target: T2, Urotensin-2 receptor (Homo sapiens); test: as §1; how it was run: as §2

Row | SMILES | EC50 (Urotensin-2 receptor) [nM] | Efficacy [1] | pEC50 [2]
1 | CN(C)CCC(NC(=O)c1cccc(-c2ccc(Cl)cc2)c1)c1ccc(Cl)cc1 (configuration not stated) | 437 | 63% | 
2 | CN(C)CCC(NC(=O)c1cccc(-c2ccccc2)c1)c1ccc2ccccc2c1 (configuration not stated) | 537 | 67% | 
3 | Cc1ccc(C(CCN(C)C)NC(=O)c2ccc(-c3ccc(Cl)cc3)cc2)cc1 (configuration not stated) | 126 | 108% | 
4 | CO[C@@H](C(=O)N[C@@H](CCN(C)C)c1ccc(Cl)cc1)c1ccccc1 |  | 165% | 
5 | CO[C@@H](C(=O)N[C@H](CCN(C)C)c1ccc2ccccc2c1)c1ccccc1 | 2750 | 53% | 
6 | CN(C)CCC(NC(=O)c1cccc(-c2ccc3ccccc3c2)c1)c1ccc(Cl)cc1 (configuration not stated) | 363 | 41% | 
7 | CN(C)CC[C@@H](NC(=O)c1ccc(-c2ccc(Cl)cc2)cc1)c1ccc2ccccc2c1 | 457 | 53% | 
8 | CN(C)CC[C@H](NC(=O)c1ccc(-c2ccccc2)cc1)c1ccc(Cl)cc1 |  | 116% | 
9 | COc1ccc(-c2cccc(C(=O)NC(CCN(C)C)c3ccc(Cl)cc3)c2)cc1 (configuration not stated) | 575 | 78% | 
10 | CN(C)CCC(NC(=O)c1ccc(-c2ccc(Cl)cc2)cc1)c1ccc2ccccc2c1 (configuration not stated) | 43.7 | 129% | 
11 | CN(C)CC[C@H](NC(=O)c1ccc(-c2ccc(Cl)cc2)cc1)c1ccc2ccccc2c1 | 22.9 | 129% | 
12 | COc1ccc(-c2ccc(C(=O)NC(CCN(C)C)c3ccc(C)cc3)cc2)cc1 (configuration not stated) | 347 | 119% | 
13 | CN(C)CCC(NC(=O)c1ccc(-c2ccc3ccccc3c2)cc1)c1ccc2ccccc2c1 (configuration not stated) | 525 | 77% | 
14 | CN(C)CCC(NC(=O)c1ccc(-c2ccccc2)cc1)c1ccc2ccccc2c1 (configuration not stated) | 120 | 111% | 
15 | Cc1ccc(C(CCN(C)C)NC(=O)c2ccc(-c3ccc4ccccc4c3)cc2)cc1 (configuration not stated) | 813 | 83% | 
16 | Cc1ccc(C(CCN(C)C)NC(=O)c2ccc(-c3ccccc3)cc2)cc1 (configuration not stated) | 200 | 114% | 
17 | CN(C)CCC(NC(=O)c1cccc(-c2ccc(Cl)cc2)c1)c1ccc2ccccc2c1 (configuration not stated) | 1100 | 45% | 
18 | COc1ccc(-c2ccc(C(=O)NC(CCN(C)C)c3ccc4ccccc4c3)cc2)cc1 (configuration not stated) | 105 | 111% | 
19 | CN(C)CCC(NC(=O)c1ccc(-c2ccc3ccccc3c2)cc1)c1ccc(Cl)cc1 (configuration not stated) | 309 | 131% | 
20 | CO[C@@H](C(=O)N[C@H](CCN(C)C)c1ccc(Cl)cc1)c1ccccc1 |  | 112% | 
21 | CN(C)CCC(NC(=O)c1cccc(-c2ccc3ccccc3c2)c1)c1ccc2ccccc2c1 (configuration not stated) | 3470 |  | 
22 | COc1ccc(-c2ccc(C(=O)NC(CCN(C)C)c3ccc(Cl)cc3)cc2)cc1 (configuration not stated) | 74.1 | 143% | 
23 | CN(C)CCC(NC(=O)c1ccc(-c2ccccc2)cc1)c1ccc(Cl)cc1 (configuration not stated) |  | 116% | 
24 | CN(C)CCC1(c2ccc(Cl)cc2)Cc2ccccc2C(=O)O1 (configuration not stated) | ≥ 1120 |  | 
25 | CN(C)CCCC(NC(=O)c1ccc(-c2ccccc2)cc1)c1ccc(Cl)cc1 (configuration not stated) | 316 | 91% | 

Next, values leading:

Row | EC50 (Urotensin-2 receptor) [nM] | Efficacy [1] | pEC50 [2] | SMILES
26 | 1070 | 69% |  | COc1ccc(-c2cccc(C(=O)NC(CCN(C)C)c3ccc(C)cc3)c2)cc1 (configuration not stated)
27 | 741 | 140% |  | CO[C@@H](C(=O)N[C@@H](CCN(C)C)c1ccc2ccccc2c1)c1ccccc1
28 | 3800 | 77% |  | CN(C)CCCC(NC(=O)c1ccccc1)c1ccc(Cl)cc1 (configuration not stated)
29 | 813 | 45% |  | Cc1ccc(C(CCN(C)C)NC(=O)c2cccc(-c3ccccc3)c2)cc1 (configuration not stated)
30 | 646 | 39% |  | Cc1ccc(C(CCN(C)C)NC(=O)c2cccc(-c3ccc(Cl)cc3)c2)cc1 (configuration not stated)
31 | 661 | 57% |  | O=C(NC(CCN1CCCCC1)c1ccc(Cl)cc1)c1ccc(-c2ccccc2)cc1 (configuration not stated)
32 | 75.9 | 137% |  | CN(C)CCC(NC(=O)c1ccc(-c2ccc(Cl)cc2)cc1)c1ccc(Cl)cc1 (configuration not stated)
33 | 575 | 92% |  | CN(C)CCC(NC(=O)c1cccc(-c2ccccc2)c1)c1ccc(Cl)cc1 (configuration not stated)
34 |  | inactive | inactive | Cc1ccc(C(CCN(C)C)NC(=O)c2cccc(-c3ccc4ccccc4c3)c2)cc1 (configuration not stated)
35 | 646 | 50% |  | COc1ccc(-c2cccc(C(=O)NC(CCN(C)C)c3ccc4ccccc4c3)c2)cc1 (configuration not stated)
36 | 6460 | 55% |  | O=C(NC(CCN1CCCCC1)c1ccc(Cl)cc1)c1ccccc1 (configuration not stated)
37 |  | 96% |  | CN(C)CC[C@@H](NC(=O)c1ccc(-c2ccccc2)cc1)c1ccc(Cl)cc1
